Measurements as given in ChEMBL document CHEMBL1141397, “Pharmacophore-based design of sphingosine 1-phosphate-3 receptor antagonists that include a 3,4-dialkoxybenzophenone scaffold” (J Med Chem, 2007).
pIC50: −log10 of the molar value.

Legend:
Type in all cases: functional, cell-based
[1] = target: T1, Sphingosine 1-phosphate receptor 3 (Homo sapiens, UniProt Q99500); experiment: Antagonist activity against human S1P3 receptor assessed as inhibition of S1P-induced intracellular calcium mobilization in CHO-K1 cells
Summary of the method: (§1)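 CHO-K1 cells stably transfected with the S1P1, S1P2 or S1P3 receptor, grown in Ham's F12K with G418 (200 µg/mL). Cells plated at 20 000/well in Ham's medium with 1% FBS for 24 h at 37 °C, washed, then held in Ham's medium for a further 24 h. Cells are washed with HBSS containing sulfinpyrazone (0.25 mmol/L) and loaded with Fura-2.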

[2] = target: T2, Sphingosine 1-phosphate receptor 1 (Homo sapiens, UniProt P21453); experiment: Antagonist activity against human S1P1 receptor assessed as inhibition of S1P-induced intracellular calcium mobilization in CHO-K1 cells; summary of the method: as §1
[3] = target: Sphingosine 1-phosphate receptor 2 (Homo sapiens) (UniProt O95136); experiment: Antagonist activity against human S1P2 receptor assessed as inhibition of S1P-induced intracellular calcium mobilization in CHO-K1 cells at 10 uM; summary of the method: as §1
[4] = target: T2, Sphingosine 1-phosphate receptor 1; experiment: Activity at human S1P1 receptor assessed as inhibition of S1P-induced intracellular calcium mobilization in CHO-K1 cells at 10 uM; summary of the method: as §1
[5] = target: T1, Sphingosine 1-phosphate receptor 3; experiment: Antagonist activity against human S1P3 receptor assessed as inhibition of S1P-induced intracellular calcium mobilization in CHO-K1 cells at 10 uM; summary of the method: as §1

T2 sequence (P21453 whole entry): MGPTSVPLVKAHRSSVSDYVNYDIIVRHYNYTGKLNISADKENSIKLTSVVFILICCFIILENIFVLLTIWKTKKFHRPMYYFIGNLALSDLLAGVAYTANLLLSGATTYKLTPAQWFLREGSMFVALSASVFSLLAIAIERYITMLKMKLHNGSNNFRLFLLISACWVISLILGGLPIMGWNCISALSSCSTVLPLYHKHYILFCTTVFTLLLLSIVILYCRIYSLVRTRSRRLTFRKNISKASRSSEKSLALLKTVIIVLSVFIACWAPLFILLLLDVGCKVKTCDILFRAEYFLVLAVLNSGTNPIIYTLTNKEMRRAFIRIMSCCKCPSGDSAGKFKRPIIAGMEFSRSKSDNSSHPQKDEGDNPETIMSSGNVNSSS
Sequence of Sphingosine 1-phosphate receptor 2 (Homo sapiens) (O95136 whole entry): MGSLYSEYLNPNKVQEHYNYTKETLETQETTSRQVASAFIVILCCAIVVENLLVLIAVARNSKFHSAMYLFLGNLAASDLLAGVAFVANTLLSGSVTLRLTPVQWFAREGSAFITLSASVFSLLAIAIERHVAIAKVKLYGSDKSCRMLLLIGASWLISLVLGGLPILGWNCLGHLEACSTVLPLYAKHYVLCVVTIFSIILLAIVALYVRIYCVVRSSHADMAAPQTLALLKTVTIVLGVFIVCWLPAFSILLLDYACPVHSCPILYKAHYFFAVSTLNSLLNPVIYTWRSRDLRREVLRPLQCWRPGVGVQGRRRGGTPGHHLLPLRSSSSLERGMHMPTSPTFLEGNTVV
T1 sequence (Q99500 whole entry): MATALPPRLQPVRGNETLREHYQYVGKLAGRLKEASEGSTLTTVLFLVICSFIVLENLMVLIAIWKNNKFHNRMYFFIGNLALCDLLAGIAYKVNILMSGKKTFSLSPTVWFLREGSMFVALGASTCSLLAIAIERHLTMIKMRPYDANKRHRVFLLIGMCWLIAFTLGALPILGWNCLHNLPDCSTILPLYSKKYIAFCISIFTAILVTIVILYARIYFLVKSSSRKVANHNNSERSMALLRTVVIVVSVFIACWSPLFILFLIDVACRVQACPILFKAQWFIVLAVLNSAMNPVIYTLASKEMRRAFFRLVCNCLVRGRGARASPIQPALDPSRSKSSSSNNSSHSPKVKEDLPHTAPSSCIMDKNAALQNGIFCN

| SMILES | pIC50 [1] | inhibition [3] [%] | inhibition [4] [%] | further results |
| --- | --- | --- | --- | --- |
| CCCCCCCCCc1cccc(C2N[C@H](C(=O)O)CS2)c1 (some centres not stated) | < 4.70 |  |  |  |
| COc1ccc(C2N[C@H](C(=O)O)CS2)cc1COc1c(C)cc(Cl)cc1C(C)C (some centres not stated) | < 4.70 |  |  |  |
| CCCCCCCCCCCCCCCCCC(=O)Nc1ccc(C(=O)CC(=O)Cc2cc(C(=O)O)ccc2Oc2cc(C(=O)O)cc(C(=O)O)c2)cc1 | 5.44 |  |  |  |
| CCCCCCCCCCCCCCCCCNc1ccc(C(=O)CC(=O)Cc2cc(C(=O)O)ccc2Oc2cc(C(=O)O)cc(C(=O)O)c2)cc1 | 5.34 |  |  |  |
| CCCCCCCCCCCCCCCCOc1ccc(/C(=N\NS(=O)(=O)c2cc(C(=O)O)cc(C(=O)O)c2)c2ccccc2)cc1OC | 5.45 | 9.5 |  | pIC50 [2]: 5.37 |
| CCCCCCCCCCCCCCCCOc1ccc(S(=O)(=O)O)cc1C(=O)O | 5.06 |  |  |  |
| CCCCCCCCCCCCCCCCOc1ccc(/C(=N/NS(=O)(=O)c2cc(C(=O)O)cc(C(=O)O)c2)c2ccccc2)cc1 | 5.01 | 20.5 | 17.2 |  |
| CCCCCCCCCCCCCCCCOc1ccc(/C(=N/NS(=O)(=O)c2cccc(C(=O)O)c2)c2ccccc2)cc1OC |  | -0.1 | 34.8 | HI [5]: 34.4% |
| CCCCCCCCCCCCCCCCOc1ccc(/C(=N\NS(=O)(=O)c2cccc(C(=O)O)c2)c2ccccc2)cc1OC |  | -8.7 | 1 | inhibition [5]: 8.3% |
| CCCCCCCc1ccc(C2N[C@H](C(=O)O)CS2)cc1 (some centres not stated) | 4.88 |  |  |  |
| CCCCCCCc1cccc(C2N[C@H](C(=O)O)CS2)c1 (some centres not stated) | 5.01 |  |  |  |
| CCCCCCCCCCCCCC1N[C@H](C(=O)O)CS1 (some centres not stated) |  |  |  | inhibition [5]: < 10% |
| CCCCOc1ccc(/C(=N/NS(=O)(=O)c2cc(C(=O)O)cc(C(=O)O)c2)c2ccccc2)cc1OC |  | 6.2 | 24.2 | inhibition [5]: 6.7% |
| CCCCCCCCCCCCCCCCOc1ccc(/C(=N/NS(=O)(=O)c2cc(C(=O)O)cc(C(=O)O)c2)N2CCCCC2)cc1OC | 5.46 | 35.9 |  | pIC50 [2]: 5.21 |
| CCCCCCCCCCCCCCCCOc1ccc(/C(=N/NS(=O)(=O)c2cc(C(=O)O)cc(C(=O)O)c2)c2ccccc2)cc1OC | 5.53 | 40.9 |  | pIC50 [2]: 5.18 |
| CCCCCCCCCCC1N[C@H](C(=O)O)CS1 (some centres not stated) | 4.80 |  |  |  |
| CCCCCCCCCCCC1N[C@H](C(=O)O)CS1 (some centres not stated) | 4.94 |  |  |  |
| CCCCCCCCOc1ccc(/C(=N/NS(=O)(=O)c2cc(C(=O)O)cc(C(=O)O)c2)c2ccccc2)cc1OC | 4.94 | -4.6 | 12.7 |  |
| CCCCCCCCOc1ccc(/C(=N\NS(=O)(=O)c2cc(C(=O)O)cc(C(=O)O)c2)c2ccccc2)cc1OC | 4.88 | 14 | 32.9 |  |
